Most compounds without a hit are left out; they make up all but 3.5% or so of the library.
MrgX1 antag: antagonists of human MrgX1 receptor, primary screen, HEK293 cells, Fluo-4 calcium flux; 1.3% of 310,000 active; BAM8-22 antagonism; stronger effect = lower value; Mas-related G-protein coupled receptor member X1 (Homo sapiens), Q96LB2; B-score at 10 µM;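 active means calcium-response B-score plate-corrected more than 3 library SD below zero, starting fluorescence within 5 deviations, no agonist response on first addition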;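 further: peak minus trough fluorescence over baseline after final BAM8-22 challenge near maximal dose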
RGS4 inh: RGS4 inhibitors, primary screen, cell-based, HEK293 M3R inducible RGS4, calcium flux; 0.45% of 310,000 active; B-score at 10 µM; Fluo-4 calcium flux; stronger effect = higher value; triggered by carbachol at its EC20;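 active means B-score, a plate-corrected calcium signal, over three deviations above library mean, with baseline fluorescence within five deviations of library mean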;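 further: RGS4 expression induced by doxycycline in cells with stable M3 receptor; B-score is computed from the integrated fluorescence ratio over baseline after carbachol; higher B-score means a larger calcium signal and so more RGS4 inhibition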
Target sequence (P49798 whole entry, looked up): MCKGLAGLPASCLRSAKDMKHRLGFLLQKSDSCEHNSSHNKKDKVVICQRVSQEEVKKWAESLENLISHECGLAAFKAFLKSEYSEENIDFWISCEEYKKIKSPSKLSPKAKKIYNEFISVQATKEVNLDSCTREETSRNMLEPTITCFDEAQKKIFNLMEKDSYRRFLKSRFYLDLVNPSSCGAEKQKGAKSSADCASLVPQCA
MrgX1 allo act: positive allosteric modulators of MrgX1, primary screen, HEK293 cells, Fluo-4 calcium flux; B-score at 10 µM; Mas-related G-protein coupled receptor member X1 (Homo sapiens), Q96LB2; FDSS; stronger effect = higher value; 0.63% of 310,000 active;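 active means plate-corrected calcium response at least 3 library SD above typical, normal starting fluorescence, not activating the receptor alone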;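 further: compound read alongside a low EC10 to EC30 dose of BAM8-22 agonist; peak minus trough fluorescence over baseline measured at the second addition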
RGS4 act: RGS4 potentiators or activators, primary screen, cell-based, HEK293 M3R inducible RGS4, calcium flux; carbachol calcium flux Fluo4; stronger effect = lower value; B-score at 10 µM; 0.92% of 310,000 active; AID 463111, 2010;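 active means B-score of the integrated calcium signal more than 4 SD below the library mean, with starting fluorescence not abnormally high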;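 further: negative B-score means reduced calcium response which marks RGS4 activation or potentiation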
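Test system: HEK293 cells with stable M3R and inducible RGS4; also added: carbachol at ECmax as muscarinic agonist stimulus; schedule: dye loading 30 min 37 °C, buffer rest 30 min RT; technique: kinetic calcium fluorescence imaging with Fluo4-AM dye, 2 µM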
MrgX1 agonist: agonists of human MrgX1 receptor, primary screen, HEK293 cells, Fluo-4 calcium flux; Fluo-4 calcium fluorescence, agonist mode; stronger effect = higher value; B-score at 10 µM; 0.44% of 310,000 active; Mas-related G-protein coupled receptor member X1 (Homo sapiens), Q96LB2; AID 588627, 2011;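 active means calcium response B-score plate-corrected fluorescence ratio at least 3 library SD, with starting fluorescence B-score inside 5 SD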
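Assay system: stable human MrgX1 HEK293 cell line. Quantity: 15,000 cells per well. Schedule: cells plated overnight, dye loaded 0.5 h 37 °C, 0.5 h room temperature. Detection: Fluo-4 NW calcium-flux fluorescence, kinetic read. Read-out basis: peak-minus-minimum fluorescence over baseline, converted to B scores. Control set: positive and negative control wells on each plate.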
MrgX1 antag conf: MrgX1 receptor antagonists, duplicate retest, confirmation, HEK293 cells, Fluo-4 calcium flux. AID 602420, 2012. 19% of 2,300 active. BAM8-22 calcium flux; stronger effect = lower value. remaining BAM8-22 calcium response % of control (stronger effect = lower value), % at 10 µM. shares compounds with MrgX1 antag;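 active means remaining agonist calcium response no higher than 100% minus 3 SD of agonist-only control wells, with starting fluorescence near control levels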;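 further: agonist BAM8-22 given at a near maximal EC90 to ECmax level; peak minus minimum fluorescence divided by baseline after agonist addition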
HEK293 Ca flux: nonspecific calcium signal in parental HEK293, confirmation, counter-screen for MrgX1 antagonist project, parental HEK293 cells, Fluo-4 calcium flux; shares compounds with MrgX1 antag; Fluo-4 calcium fluorescence, FDSS; fluorescence ratio F(max-min)/F0 at 10 µM; 2% of 4,000 active; AID 624111, 2012;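 active means duplicate-averaged calcium fluorescence ratio at least three times the standard deviation of buffer wells, a nonspecific response in parental cells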
HEK293 Ca counter: calcium response in parental HEK293 cells, primary screen, counter-screen for MrgX1 allosteric activator project, cell-based, Fluo-4 calcium flux, duplicate. shares compounds with MrgX1 antag. Fluo-4 fluorescence ratio; stronger effect = higher value. fluorescence ratio F(max-min)/F0 at 10 µM. 0.4% of 4,000 active;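 active means calcium fluorescence ratio, averaged over duplicates, at least 3 SD of the buffer-well ratio, meaning a nonspecific response in receptor-free cells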;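 further: untransfected parental HEK293 lacking MrgX1 used as counterscreen for MrgX1 allosteric activators; fluorescence change taken during the second addition on a kinetic imager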
HEK293 Ca cntr2: calcium response in parental HEK293 cells, primary screen, counter-screen for MrgX1 agonist project, cell-based, Fluo-4 calcium flux, duplicate, agonist mode; shares compounds with MrgX1 antag; Fluo-4 calcium fluorescence (FDSS); stronger effect = higher value; fluorescence ratio F(max-min)/F0 at 10 µM; 8.7% of 4,000 active;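 active means calcium fluorescence ratio at least three times the spread of buffer wells, meaning a non-specific response in parental cells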
An asterisk follows results filed as active; i = inactive; . = no result given.

SMILES	MrgX1 antag	RGS4 inh	MrgX1 allo act	RGS4 act	MrgX1 agonist	MrgX1 antag conf	HEK293 Ca flux	HEK293 Ca counter	HEK293 Ca cntr2
Cc1cc(N2CCCC2)ccc1/C=C1/C(=O)N(C)C(=S)N1C	i	i	i	i	i	.	.	.	.
O=C(Nc1cn(-c2ccccc2)nc1-c1ccc(F)cc1)c1ccccc1	-5.28*	i	i	i	i	81.3%*	i	i	i
COc1ccccc1NC(=O)N1CCCC1C(=O)NCc1ccccc1 (stereo not drawn)	-5.69*	i	i	i	i	i	i	i	i
CCOc1ccc(S(=O)(=O)N2CCCC(C(=O)NCc3ccncc3)C2)cc1C (stereo not drawn)	i	i	i	i	i	.	.	.	.
COc1ccc(N2CCN(CCNC(=O)c3ccc4nc5ccccc5c(=O)n4c3)CC2)cc1	.	i	.	i	.	.	.	.	.
COc1cc(NC(=O)CCN2CCN(c3ccccc3F)CC2)cc(OC)c1	-4.83*	i	i	i	i	i	i	i	i
CSc1nnc(NC(=O)c2nc(S(=O)(=O)Cc3ccccc3)ncc2Cl)s1	-4.74*	i	i	i	i	71.1%*	i	i	i
CCN(C(=O)CSc1nc2ccccc2o1)C1CCS(=O)(=O)C1 (stereo not drawn)	-4.72*	i	i	i	i	i	i	i	i
Cn1c(SCC(=O)Nc2cccc(F)c2)nc2c(c1=O)SCC2	-8.77*	i	i	i	i	i	i	i	i
O=C(NC(=S)Nn1cnnc1)c1ccccc1	-8.29*	i	i	i	i	74.6%*	i	i	i
CCCc1cc(C(=O)Cc2ccccn2)c(O)cc1O	i	i	i	i	i	.	.	.	.

Compound activity as filed in PubChem BioAssay.
